Results as given in ChEMBL document CHEMBL3588757, “Structure-based design, synthesis and biological testing of piperazine-linked bis-epipodophyllotoxin etoposide analogs” (Bioorg Med Chem, 2015).

What was measured:
[1] = test system: K562; assay: Cytotoxicity against human K562 cells assessed as cell growth inhibition after 72 hrs by MTS assay; format: functional, cell-based; conditions: K562, 72 h
[2] = test system: K562; assay: Relative resistance, ratio of IC50 for etoposide-resistant human K/VP.5 cells to IC50 for human K562 cells; format: functional
[3] = test system: SNB-19; assay: Cytotoxicity against human SNB19 cells assessed as cell growth at 50 uM by SRB assay; format: functional; conditions: read-out: Activity
[4] = test system: UACC-62; assay: Cytotoxicity against human UACC62 cells assessed as cell growth at 50 uM by SRB assay; format: functional; conditions: read-out: Activity
[5] = test system: OVCAR-5; assay: Cytotoxicity against human OVCAR5 cells assessed as cell growth at 50 uM by SRB assay; format: functional; conditions: read-out: Activity
[6] = test system: SR; assay: Cytotoxicity against human SR cells by SRB assay; format: functional
In short: (§1)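 NCI-60 panel screen; 5-dose testing giving GI50 per cell line, plus a single 10 µM one-dose test. Method details not given beyond the NCI screen.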

[7] = test system: HOP-92; assay: Cytotoxicity against human HOP92 cells by SRB assay; format: functional
In short: (§2)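 Measured in the NCI-60 human tumour cell line panel using five-dose testing. Growth was recorded at each dose for each cell line, and a GI50 was derived for each line.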

[8] = test system: U-251; assay: Cytotoxicity against human U251 cells by SRB assay; format: functional; in short: as §1
[9] = test system: OVCAR-8; assay: Cytotoxicity against human OVCAR8 cells by SRB assay; format: functional; in short: as §1
[10] = Cytotoxicity against human NCI-ADR-RES cells by SRB assay; format: functional; in short: as §1
[11] = test system: SK-OV-3; assay: Cytotoxicity against human SKOV3 cells by SRB assay; format: functional; in short: as §1
[12] = test system: RXF 393; assay: Cytotoxicity against human RXF393 cells by SRB assay; format: functional; in short: as §1
[13] = test system: UO-31; assay: Cytotoxicity against human UO31 cells by SRB assay; format: functional; in short: as §1
[14] = test system: MDA-MB-468; assay: Cytotoxicity against human MDA-MB-468 cells by SRB assay; format: functional; in short: as §1
[15] = test system: NCI-H460; assay: Cytotoxicity against human NCI-H460 cells assessed as cell growth at 0.005 uM by SRB assay; format: functional; conditions: read-out: Activity
[16] = test system: HCC 2998; assay: Cytotoxicity against human HCC2998 cells assessed as cell growth at 0.005 uM by SRB assay; format: functional; conditions: read-out: Activity; in short: as §2
[17] = test system: U-251; assay: Cytotoxicity against human U251 cells assessed as cell growth at 0.005 uM by SRB assay; format: functional; conditions: read-out: Activity
[18] = test system: NCI-H460; assay: Cytotoxicity against human NCI-H460 cells assessed as cell growth at 0.05 uM by SRB assay; format: functional; conditions: read-out: Activity
[19] = test system: COLO 205; assay: Cytotoxicity against human COLO205 cells assessed as cell growth at 0.05 uM by SRB assay; format: functional; conditions: read-out: Activity
[20] = test system: HCC 2998; assay: Cytotoxicity against human HCC2998 cells assessed as cell growth at 0.05 uM by SRB assay; format: functional; conditions: read-out: Activity; in short: as §2
[21] = test system: MDA-MB-435; assay: Cytotoxicity against human MDA-MB-435 cells assessed as cell growth at 0.05 uM by SRB assay; format: functional; conditions: read-out: Activity
[22] = test system: OVCAR-4; assay: Cytotoxicity against human OVCAR4 cells assessed as cell growth at 0.05 uM by SRB assay; format: functional; conditions: read-out: Activity
[23] = test system: DU-145; assay: Cytotoxicity against human DU145 cells assessed as cell growth at 0.05 uM by SRB assay; format: functional; conditions: read-out: Activity; in short: as §2
[24] = test system: BT-549; assay: Cytotoxicity against human BT549 cells assessed as cell growth at 0.05 uM by SRB assay; format: functional; conditions: read-out: Activity
[25] = test system: SR; assay: Cytotoxicity against human SR cells assessed as cell growth at 0.5 uM by SRB assay; format: functional; conditions: read-out: Activity
[26] = test system: NCI-H23; assay: Cytotoxicity against human NCI-H23 cells assessed as cell growth at 0.5 uM by SRB assay; format: functional; conditions: read-out: Activity
[27] = test system: NCI-H460; assay: Cytotoxicity against human NCI-H460 cells assessed as cell growth at 0.5 uM by SRB assay; format: functional; conditions: read-out: Activity
[28] = test system: HCT-116; assay: Cytotoxicity against human HCT116 cells assessed as cell growth at 0.5 uM by SRB assay; format: functional; conditions: read-out: Activity; in short: as §2
[29] = test system: SNB-19; assay: Cytotoxicity against human SNB19 cells assessed as cell growth at 0.5 uM by SRB assay; format: functional; conditions: read-out: Activity
[30] = test system: U-251; assay: Cytotoxicity against human U251 cells assessed as cell growth at 0.5 uM by SRB assay; format: functional; conditions: read-out: Activity
[31] = test system: SK-MEL-28; assay: Cytotoxicity against human SK-MEL-28 cells assessed as cell growth at 0.5 uM by SRB assay; format: functional; conditions: read-out: Activity
[32] = test system: UACC-257; assay: Cytotoxicity against human UACC257 cells assessed as cell growth at 0.5 uM by SRB assay; format: functional; conditions: read-out: Activity
[33] = test system: UACC-62; assay: Cytotoxicity against human UACC62 cells assessed as cell growth at 0.5 uM by SRB assay; format: functional; conditions: read-out: Activity
[34] = test system: A549; assay: Cytotoxicity against human A549/ATCC cells assessed as cell growth at 5 uM by SRB assay; format: functional; conditions: read-out: Activity
[35] = test system: NCI-H522; assay: Cytotoxicity against human NCI-H522 cells assessed as cell growth at 5 uM by SRB assay; format: functional; conditions: read-out: Activity
[36] = test system: SF-295; assay: Cytotoxicity against human SF295 cells assessed as cell growth at 5 uM by SRB assay; format: functional; conditions: read-out: Activity
[37] = test system: OVCAR-4; assay: Cytotoxicity against human OVCAR4 cells assessed as cell growth at 5 uM by SRB assay; format: functional; conditions: read-out: Activity
[38] = test system: 786-0; assay: Cytotoxicity against human 786-0 cells assessed as cell growth at 5 uM by SRB assay; format: functional; conditions: read-out: Activity
[39] = test system: UO-31; assay: Cytotoxicity against human UO31 cells assessed as cell growth at 5 uM by SRB assay; format: functional; conditions: read-out: Activity
[40] = test system: NCI-H23; assay: Cytotoxicity against human NCI-H23 cells assessed as cell growth at 50 uM by SRB assay; format: functional; conditions: read-out: Activity
[41] = read-out: LC50 (the source's name)
[42] = read-out: pLC50 (the source's name) (converted)

COc1cc([C@@H]2c3cc4c(cc3[C@@H](NC(=O)CN3CCN(CCCCCCCCCCN5CCN(CC(=O)N[C@@H]6c7cc8c(cc7[C@@H](c7cc(OC)c(O)c(OC)c7)[C@H]7C(=O)OC[C@@H]76)OCO8)CC5)CC3)[C@H]3COC(=O)[C@H]23)OCO4)cc(OC)c1O
IC50 [1]: 0.044 µM | Ratio IC50 [2]: 2.6 | growth at 50 µM [3]: -92% | growth at 50 µM [4]: -30% | growth at 50 µM [5]: -88% | GI50 ([6]; read-out: GI50): 0.232 µM | CC50 [6, 41]: > 50 µM | TGI ([6]; read-out: TGI): 1.81 µM | GI50 ([6]; read-out: pGI50 (converted)): 0.229 µM | CC50 [6, 42]: > 50.1 µM | TGI ([6]; read-out: pTGI (converted)): 1.82 µM | GI50 ([7]; read-out: GI50): 0.14 µM | CC50 [7, 41]: > 50 µM | TGI ([7]; read-out: TGI): 2.58 µM | GI50 ([7]; read-out: pGI50 (converted)): 0.141 µM | CC50 [7, 42]: > 50.1 µM | TGI ([7]; read-out: pTGI (converted)): 2.57 µM | GI50 ([8]; read-out: GI50): 0.532 µM | CC50 [8, 41]: 23.4 µM | TGI ([8]; read-out: TGI): 6.27 µM | GI50 ([8]; read-out: pGI50 (converted)): 0.537 µM | CC50 [8, 42]: 23.4 µM | TGI ([8]; read-out: pTGI (converted)): 6.31 µM | GI50 ([9]; read-out: GI50): 0.514 µM | CC50 [9, 41]: > 50 µM | TGI ([9]; read-out: TGI): 2.2 µM | GI50 ([9]; read-out: pGI50 (converted)): 0.513 µM | CC50 [9, 42]: > 50.1 µM | TGI ([9]; read-out: pTGI (converted)): 2.19 µM | GI50 ([10]; read-out: GI50): 6.48 µM | CC50 [10, 41]: > 50 µM | TGI ([10]; read-out: TGI): > 50 µM | GI50 ([10]; read-out: pGI50 (converted)): 6.46 µM | CC50 [10, 42]: > 50.1 µM | TGI ([10]; read-out: pTGI): > 50.1 µM | GI50 ([11]; read-out: GI50): 0.557 µM | CC50 [11, 41]: 16.5 µM | TGI ([11]; read-out: TGI): 5.43 µM | GI50 ([11]; read-out: pGI50 (converted)): 0.562 µM | CC50 [11, 42]: 16.6 µM | TGI ([11]; read-out: pTGI (converted)): 5.37 µM | GI50 ([12]; read-out: GI50): 0.791 µM | CC50 [12, 41]: > 50 µM | TGI ([12]; read-out: TGI): 2.38 µM | GI50 ([12]; read-out: pGI50 (converted)): 0.794 µM | CC50 [12, 42]: > 50.1 µM | TGI ([12]; read-out: pTGI (converted)): 2.4 µM | GI50 ([13]; read-out: GI50): 0.986 µM | CC50 [13, 41]: 13.5 µM | TGI ([13]; read-out: TGI): 3.61 µM | GI50 ([13]; read-out: pGI50 (converted)): 0.977 µM | CC50 [13, 42]: 13.5 µM | TGI ([13]; read-out: pTGI (converted)): 3.63 µM | GI50 ([14]; read-out: GI50): 0.844 µM | CC50 [14, 41]: 16.9 µM | TGI ([14]; read-out: TGI): 2.62 µM | GI50 ([14]; read-out: pGI50 (converted)): 0.851 µM | CC50 [14, 42]: 17 µM | TGI ([14]; read-out: pTGI (converted)): 2.63 µM | growth at 0.005 µM [15]: 91% | growth at 0.005 µM [16]: 99% | growth at 0.005 µM [17]: 85% | growth at 0.05 µM [18]: 90% | growth at 0.05 µM [19]: 90% | growth at 0.05 µM [20]: 83% | growth at 0.05 µM [21]: 87% | growth at 0.05 µM [22]: 94% | growth at 0.05 µM [23]: 77% | growth at 0.05 µM [24]: 87% | growth at 0.5 µM [25]: 33% | growth at 0.5 µM [26]: 25% | growth at 0.5 µM [27]: 94% | growth at 0.5 µM [28]: 78% | growth at 0.5 µM [29]: 42% | growth at 0.5 µM [30]: 51% | growth at 0.5 µM [31]: 138% | growth at 0.5 µM [32]: 73% | growth at 0.5 µM [33]: 81% | growth at 5 µM [34]: -29% | growth at 5 µM [35]: -54% | growth at 5 µM [36]: 17% | growth at 5 µM [37]: -28% | growth at 5 µM [38]: -13% | growth at 5 µM [39]: -13% | growth at 50 µM [40]: -92%
